Laboratory results from ChEMBL document CHEMBL1914430, “Synthesis of some new 1,3,5-trisubstituted pyrazolines bearing benzene sulfonamide as anticancer and anti-inflammatory agents” (Bioorg Med Chem Lett, 2011).

Tests used:
Type in all cases: functional
SN12C = experiment: Anticancer activity against human SN12C cells after 48 hrs
How it was run: (§1)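 NCI 60-line panel protocol with a 48 h incubation. Per line: GI50 = concentration giving 50% decrease in net cell growth; TGI = total growth inhibition; LC50 = net 50% loss of initial cells. When the level was not reached or was exceeded, the value is given as greater or less than the highest or lowest concentration tested.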

BT-549 = experiment: Anticancer activity against human BT549 cells after 48 hrs; conditions: BT-549, 48 h
How it was run: (§2)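 NCI Drug Evaluation Branch 60-cell-line screen across leukemia, melanoma, lung, colon, CNS, ovarian, renal, prostate and breast panels. The incubation period is 48 h. Parameters are derived from dose–response data: GI50 is the concentration giving 50% decrease in net growth, TGI is total growth inhibition, and LC50 is net 50% loss of initial cells. Values beyond the tested range are reported as greater or less than the maximum or minimum concentration.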

SW-620 = experiment: Anticancer activity against human SW620 cells after 48 hrs; conditions: SW-620, 48 h; how it was run: as §1
NCI-H522 = experiment: Anticancer activity against human NCI-H522 cells after 48 hrs; conditions: NCI-H522, 48 h; how it was run: as §1
HCT-116 = experiment: Anticancer activity against human HCT116 cells after 48 hrs; conditions: HCT-116, 48 h; how it was run: as §2
OVCAR-8 = experiment: Anticancer activity against human OVCAR8 cells after 48 hrs; conditions: OVCAR-8, 48 h; how it was run: as §1
UACC-62 = experiment: Anticancer activity against human UACC62 cells after 48 hrs; conditions: UACC-62, 48 h
How it was run: (§3)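 NCI ~60 human tumour cell line panel with a 48 h incubation. GI50 is the concentration giving a 50% fall in net growth, TGI gives total growth inhibition, and LC50 gives a net 50% loss of initial cells. An effect not reached or exceeded is reported as greater or less than the highest or lowest concentration tested.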

M14 = experiment: Anticancer activity against human M14 cells after 48 hrs; conditions: M14, 48 h; how it was run: as §2
SK-OV-3 = experiment: Anticancer activity against human SKOV3 cells after 48 hrs; conditions: SK-OV-3, 48 h; how it was run: as §1
HT-29 = experiment: Anticancer activity against human HT-29 cells after 48 hrs; conditions: HT-29, 48 h; how it was run: as §2
HL-60(TB) = experiment: Anticancer activity against human HL-60(TB) cells after 48 hrs; conditions: HL-60, 48 h
How it was run: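 NCI 60-cell-line panel protocol: cells exposed to compound for 48 h. Initial one-dose screen at 10⁻⁵ M. GI50 = concentration giving 50% decrease in net cell growth. TGI = concentration giving total growth inhibition. LC50 = concentration giving net 50% loss of initial cells at the end of incubation. A value not reached or exceeded is reported as greater or less than the highest or lowest concentration tested.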

KM12 = experiment: Anticancer activity against human KM12 cells after 48 hrs; conditions: KM12, 48 h; how it was run: as §2
SR = experiment: Anticancer activity against human SR cells after 48 hrs; how it was run: as §1
MDA-MB-435 = experiment: Anticancer activity against human MDA-MB-435 cells after 48 hrs; conditions: MDA-MB-435, 48 h; how it was run: as §2
UO-31 = experiment: Anticancer activity against human UO31 cells after 48 hrs; conditions: UO-31, 48 h, read-out: LC50 (the source's name); how it was run: as §3
SF-295 = experiment: Anticancer activity against human SF295 cells after 48 hrs; conditions: SF-295, 48 h; how it was run: as §1
NCI-H23 = experiment: Anticancer activity against human NCI-H23 cells after 48 hrs; conditions: NCI-H23, 48 h; how it was run: as §1
CCRF-CEM = experiment: Anticancer activity against human CCRF-CEM cells after 48 hrs; how it was run: as §2
LOX IMVI = experiment: Anticancer activity against human LOXIMVI cells after 48 hrs; how it was run: as §2
A549 = experiment: Anticancer activity against human A549 cells after 48 hrs; conditions: A549, 48 h; how it was run: as §2
U-251 = experiment: Anticancer activity against human U251 cells after 48 hrs; conditions: U-251, 48 h; how it was run: as §3
MCF7 = experiment: Anticancer activity against human MCF7 cells after 48 hrs; conditions: MCF7, 48 h; how it was run: as §2
[1] = Anticancer activity against human Hs 578T cells after 48 hrs; how it was run: as §2
MDA-MB-231 = experiment: Anticancer activity against human MDA-MB-231 cells after 48 hrs; conditions: MDA-MB-231, 48 h; how it was run: as §2
DU-145 = experiment: Anticancer activity against human DU145 cells after 48 hrs; conditions: DU-145, 48 h; how it was run: as §2
OVCAR-4 = experiment: Anticancer activity against human OVCAR4 cells after 48 hrs; conditions: OVCAR-4, 48 h; how it was run: as §1
K562 = experiment: Anticancer activity against human K562 cells after 48 hrs; conditions: K562, 48 h; how it was run: as §2
RXF 393 = experiment: Anticancer activity against human RXF393 cells after 48 hrs; conditions: RXF 393, 48 h; how it was run: as §1
NCI-H460 = experiment: Anticancer activity against human NCI-H460 cells after 48 hrs; conditions: NCI-H460, 48 h; how it was run: as §1
HCC 2998 = experiment: Anticancer activity against human HCC2998 cells after 48 hrs; conditions: HCC 2998, 48 h; how it was run: as §2
[2] = read-out: LC50 (the source's name)

Cc1cc(O)c(C2=NN(c3ccc(S(N)(=O)=O)cc3)C(c3ccccc3O)C2)cc1Cl (stereo not drawn)
GI50 (SN12C): 4.08 µM | LC50 (SN12C): 43.1 µM | TGI (SN12C): 15.3 µM | GI50 (BT-549): 2.47 µM | TGI (BT-549): 8.18 µM | CC50 (BT-549; [2]): 58.7 µM | GI50 (SW-620): 1.76 µM | TGI (SW-620): 3.59 µM | CC50 (SW-620; [2]): 7.35 µM | GI50 (NCI-H522): 2.15 µM | LC50 (concentration killing 50% of initial cells) (NCI-H522): 28 µM | TGI (NCI-H522): 6.28 µM | GI50 (HCT-116): 1.66 µM | TGI (HCT-116): 3.02 µM | CC50 (HCT-116; [2]): 5.5 µM | GI50 (OVCAR-8): 3.89 µM | TGI (OVCAR-8): 16.5 µM | CC50 (OVCAR-8; [2]): 91.8 µM | GI50 (UACC-62): 3.54 µM | LC50 (UACC-62): 40.8 µM | TGI (UACC-62): 15.5 µM | GI50 (M14): 1.76 µM | TGI (M14): 3.4 µM | CC50 (M14; [2]): 6.56 µM | GI50 (SK-OV-3): 4.41 µM | TGI (SK-OV-3): 14.9 µM | CC50 (SK-OV-3; [2]): 38.6 µM | GI50 (HT-29): 2.37 µM | TGI (HT-29): 5.1 µM | CC50 (HT-29; [2]): 12.9 µM | GI50 (HL-60(TB)): 2.99 µM | LC50 (HL-60(TB)): > 100 µM | TGI (HL-60(TB)): 7.32 µM | GI50 (KM12): 1.78 µM | LC50 (concentration causing net 50% loss of initial cells) (KM12): 6.82 µM | TGI (KM12): 3.48 µM | GI50 (SR): 2.22 µM | LC50 (concentration killing 50% of initial cells) (SR): > 100 µM | TGI (SR): 26.7 µM | GI50 (MDA-MB-435): 2.04 µM | TGI (MDA-MB-435): 4.49 µM | CC50 (MDA-MB-435; [2]): 9.88 µM | CC50 (UO-31): 38.5 µM | GI50 (SF-295): 1.66 µM | LC50 (concentration giving net 50% loss of initial cells) (SF-295): 8.09 µM | TGI (SF-295): 3.67 µM | GI50 (NCI-H23): 2.09 µM | LC50 (concentration killing 50% of initial cells) (NCI-H23): 16 µM | TGI (NCI-H23): 5.03 µM | GI50 (CCRF-CEM): 4.17 µM | LC50 (concentration causing net 50% loss of initial cells) (CCRF-CEM): > 100 µM | TGI (CCRF-CEM): > 100 µM | GI50 (LOX IMVI): 1.73 µM | TGI (LOX IMVI): 3.19 µM | CC50 (LOX IMVI; [2]): 5.87 µM | GI50 (A549): 3.69 µM | LC50 (net 50% loss of initial cells) (A549): 60.5 µM | TGI (A549): 15.5 µM | GI50 (U-251): 2.78 µM | TGI (U-251): 7.76 µM | CC50 (U-251; [2]): 26.9 µM | GI50 (MCF7): 2.66 µM | LC50 (MCF7): 49.5 µM | TGI (MCF7): 9.77 µM | GI50 [1]: 4.64 µM | TGI [1]: 22.5 µM | CC50 [1, 2]: > 100 µM | GI50 (MDA-MB-231): 2.3 µM | TGI (MDA-MB-231): 6.69 µM | CC50 (MDA-MB-231; [2]): 29.5 µM | GI50 (DU-145): 2.41 µM | LC50 (concentration causing net 50% loss of initial cells) (DU-145): 10.6 µM | TGI (DU-145): 4.95 µM | GI50 (OVCAR-4): 3.9 µM | LC50 (OVCAR-4): 51.8 µM | TGI (OVCAR-4): 16 µM | GI50 (K562): 2.56 µM | LC50 (concentration killing 50% of initial cells) (K562): > 100 µM | TGI (K562): 14.6 µM | GI50 (RXF 393): 3.65 µM | LC50 (RXF 393): 64.8 µM | TGI (RXF 393): 13 µM | GI50 (NCI-H460): 2.06 µM | LC50 (50% lethal concentration) (NCI-H460): 9.4 µM | TGI (NCI-H460): 4.48 µM | GI50 (HCC 2998): 2.13 µM | LC50 (net 50% loss of initial cells) (HCC 2998): 8.74 µM | TGI (HCC 2998): 4.31 µM
